This is an account of results in ChEMBL document CHEMBL5365541, “Designing peptide amphiphiles as novel antibacterials and antibiotic adjuvants against gram-negative bacteria” (Bioorg Med Chem, 2023).

Broadly, the MIC is the least concentration at which growth counts as inhibited. Low readings indicate greater potency, high ones weaker potency. The IC50 is the concentration that inhibits the measured activity by half.

≈ marks a conversion by molar mass, not a printed value. Calls of active or inactive are those of the source. The rule behind the calls is not given here. Starred links: 1 amine or outer side, 2 acyl side, 3 side chain; linkers in the order of their positions; H or OH if unused. Non-standard residues stand in square brackets, D forms with d. Residues, ends and D or L forms follow the SMILES beside them. ξ: configuration not given here. X3 = CCCCCCCCCCCCCCCCCCN([C@@H](Cc1c[nH]cn1)C(=O)[*:2])[*:1]; X5 = CCCCCCCCCCCCCCCCCCN([C@@H](CCCNC(=N)N)C(=O)[*:2])[*:1]; ξDap = NCC(N)C(=O)O Where only a bound is given, the exact number is not on record here.

In one series the test system is Acinetobacter baumannii. The experiment in a line: Antibacterial activity against Acinetobacter baumannii incubated for 20 to 24 hrs by broth microdilution method. In kind it is functional. Particulars: time 20-24 hrs. The method, boiled down:
(§1)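 Broth microdilution: colonies suspended directly to 1.5×10^8 CFU/mL (0.5 McFarland), then diluted in Mueller–Hinton broth to ~10^5 CFU/mL final. PA stock 1 mg/mL in water, pH 7, serially diluted in MHB. Plates incubated 20–24 h at 37 °C. MIC = lowest concentration inhibiting growth, read as OD600 with optional 1% TTC staining. Triplicate.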

The test system of series [1] is Escherichia coli. The experiment in a line: Antibacterial activity against Escherichia coli K12 incubated for 20 to 24 hrs by broth microdilution method. In kind it is functional. The conditions noted are these: time 20-24 hrs. Summed up:
as §1
On the technique in general: Dilution methods test growth across graded concentrations, often in twofold steps.

The test system of series [2] is HT-29. The experiment in a line: Cytotoxicity against human HT-29 cells assessed as loss of cell viability at 125 ug/ml incubated for 24 hrs at pH 7.4 by MTT assay. The class given is toxicity, cell-based. Particulars: ht-29, pH 7.4, 24 h, at 125 µg/mL. Summed up:
(§2)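 HT-29 cells in McCoy's 5a with 10% FBS were seeded at 15,000 cells/well and grown 24 h at 37 °C, 10% CO2. Medium then changed to pH 7.4 or pH 6.5 (20 mM MOPS, acidified with HCl). Peptide added in 2-fold dilutions, 7.8–500 µg/mL, for 24 h. Wells washed and given fresh pH 7.4 medium. MTT (12 mM, 10 µL) added for 4 h, then SDS-HCl for 4 h; A570 read.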

A short description of series [3]: Cytotoxicity against human HT-29 cells assessed as viable cells at 250 ug/ml incubated for 24 hrs at pH 7.4 by MTT assay. In kind it is toxicity, cell-based. The conditions noted are these: at 250 µg/mL, read-out: Activity. The method, boiled down:
as §2
In general terms: Tetrazolium assays rely on reduction of a dye to a coloured formazan, in cell work by metabolically active cells.

Series [4] has as its system Staphylococcus aureus. Description: Antibacterial activity against methicillin-resistant Staphylococcus aureus JE2 incubated for 20 to 24 hrs by broth microdilution method. The class given is functional. The conditions noted are these: time 20-24 hrs. The method, boiled down:
(§3)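 Broth microdilution in MHB: direct colony suspension at 0.5 McFarland diluted to ~10^5 CFU/mL final; peptide stock 1 mg/mL in water at pH 7, serially diluted. Incubated 20-24 h at 37 °C; MIC taken as the lowest concentration inhibiting growth (OD 600 nm, 1% TTC stain); triplicate; vancomycin and gentamicin as positive controls.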

Series [5] in a line: Retention time of the compound by RP-HPLC analysis. The class given is physicochemical. Summed up:
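Reverse-phase HPLC, linear gradient 0–100% acetonitrile in water with 0.1% TFA over 20 min; retention time recorded.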

Series [6] deals with HT-29. The experiment in a line: Cytotoxicity against human HT-29 cells assessed as reduction in cell viability at 500 ug/ml incubated for 24 hrs at pH 6.5 by MTT assay. In kind it is toxicity, cell-based. The conditions noted are these: ht-29, pH 6.5, 24 h, dose 500 µg/ml. Summed up:
as §2

Series [7] concerns Staphylococcus aureus. The experiment in a line: Antibacterial activity against methicillin-resistant Staphylococcus aureus 13C incubated for 20 to 24 hrs by broth microdilution method. The class given is functional. The conditions noted are these: time 20-24 hrs. Summed up:
as §3

The test system of series [8] is Staphylococcus aureus. Description: Ratio of MIC for methicillin-resistant Staphylococcus aureus JE2 at pH 5.5 to MIC for methicillin-resistant Staphylococcus aureus JE2 at pH 7.0.
The nature of series [9]: (§4) Cytotoxicity against human HT-29 cells assessed as inhibition of cell growth incubated for 24 hrs at pH 7.4 by MTT assay. Particulars: HT-29 cells, pH 7.4. The class given is toxicity, cell-based. The method, boiled down:
as §2

Series [10] is described as follows: Self assembly property of the compound assessed as formation of micelles at 1 mg/ml incubated overnight by transmission electron microscopy. In kind it is physicochemical. Summed up: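 Samples were dissolved at 2 mM in water, pH 7, and left at room temperature overnight. Applied to copper grids for 5 min, blotted, and negatively stained with NanoVan for 30 s. Imaged by TEM at 120 kV.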

Series [11] is described as follows: (§5) Cytotoxicity against human HT-29 cells assessed as inhibition of cell growth incubated for 24 hrs at pH 6.5 by MTT assay. The class given is toxicity, cell-based. Particulars: HT-29 cells, pH 6.5. Summed up: as §2
Series [12] in a line: Self assembly property of the compound assessed as zeta potential at 250 ug/mL at pH 7 measured after 2 hrs. Particulars: pH 7, 2 h, dose 250 µg/ml. In kind it is physicochemical. Summed up:
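Peptide self-assembled at 1 mg/mL, pH 7, annealed 2 h at 80 °C, and aged overnight. Diluted to 250 µg/mL in water; zeta potential measured at 25 °C.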

Series [13] relates to Escherichia coli. Description: Ratio of MIC for Escherichia coli K12 at pH 5.5 to MIC for Escherichia coli K12 at pH 7.0.
Series [14] concerns Staphylococcus aureus. The experiment in a line: Antibacterial activity against Methicillin-resistant Staphylococcus aureus JE2 infected in Galleria mellonella assessed as survival at 50 mg/kg measured after 4 days relative to control. The class given is functional. Particulars: JE2, 96 h, time 4 day. Summed up: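 G. mellonella larvae injected with 10 µL MRSA JE2 at a pre-set infective dose (60-80% lethality within 48 h, not 100% within 24 h) into last left proleg; after 2 h, 10 µL peptide or antibiotic injected into last right proleg; larvae held at 37 °C, mortality recorded daily for 4 days; untreated infected and PBS-only larvae as controls.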

Series [15] deals with HT-29. The series is described as §4. The conditions noted are these: ht-29, pH 7.4, 24 h, time 24 hrs. In kind it is toxicity, cell-based. Summed up:
as §2

Series [16] has as its system HT-29. The description is as §5. Particulars: ht-29, pH 6.5, 24 h, time 24 hrs. In kind it is toxicity, cell-based. The method, boiled down: as §2
The test system of series [17] is Staphylococcus aureus. The experiment in a line: Antibacterial activity against methicillin resistant Staphylococcus aureus JE2 measured over 21 days by broth microdilution method. The conditions noted are these: time 21.0 day. The class given is functional, organism-based.

With `CO[C@H]1/C=C/O[C@@]2(C)Oc3c(C)c(O)c4c(O)c(c(/C=N/N5CCN(C)CC5)c(O)c4c3C2=O)NC(=O)/C(C)=C\C=C\[C@H](C)[C@H](O)[C@@H](C)[C@@H](O)[C@@H](C)[C@H](OC(C)=O)[C@@H]1C` [RIFAMPIN], the MIC with Acinetobacter baumannii and against Escherichia coli [1] was 8 mg/L (≈ 9.72 µM) each time.
As to `CCCCCCCCCCCCCCCCCCN[C@@H](Cc1c[nH]cn1)C(=O)N[C@@H](Cc1c[nH]cn1)C(=O)NC(CN)C(=O)NC(CN)C(=O)NC(CN)C(=O)O` (stereo partly drawn) (H-[X3]H[ξDap][ξDap][ξDap]-OH), the MIC in the series on Acinetobacter baumannii stood at 64 mg/L (≈ 79.7 µM); against Staphylococcus aureus [4] it was 64 mg/L (≈ 79.7 µM); in the series on Escherichia coli [1], 64 mg/L (≈ 79.7 µM); against Staphylococcus aureus [7], 32 mg/L (≈ 39.8 µM). Also, the Activity with HT-29 [2] was 100%; with HT-29 [6], “Non-Toxic”; in series [10], “Active”; in series [12], 30.4 mV. In series [3], the viability at 24 h, 250 ug/ml came out at 0%. In [5], this compound yielded a Retention_time of 14.4 min. Also, the Ratio with Staphylococcus aureus [8] and in the series with Escherichia coli [13] was over 1 throughout. Moreover, the IC50 at 24 h in [9] worked out at 126 mg/L (≈ 157 µM); in series [11] it was 72.3 mg/L (≈ 90 µM).
On to `CN[C@H](CC(C)C)C(=O)N[C@H]1C(=O)N[C@@H](CC(N)=O)C(=O)N[C@H]2C(=O)N[C@H]3C(=O)N[C@H](C(=O)N[C@H](C(=O)O)c4cc(O)cc(O)c4-c4cc3ccc4O)[C@H](O)c3ccc(c(Cl)c3)Oc3cc2cc(c3O[C@@H]2O[C@H](CO)[C@@H](O)[C@H](O)[C@H]2O[C@H]2C[C@](C)(N)[C@H](O)[C@H](C)O2)Oc2ccc(cc2Cl)[C@H]1O` [VANCOMYCIN], for which the survival at 50 mg/kg with Staphylococcus aureus [14] is 30%. The same compound registered an MIC in the series on Escherichia coli [1] of 128 mg/L (≈ 88.3 µM).
For `CCCCCCCCCCCCCCCCCCN[C@@H](CCCNC(=N)N)C(=O)N[C@@H](CCCNC(=N)N)C(=O)NC(CN)C(=O)NC(CN)C(=O)NC(CN)C(=O)O` (stereo partly drawn) (H-[X5]R[ξDap][ξDap][ξDap]-OH), the MIC in the series with Acinetobacter baumannii was determined as 32 mg/L (≈ 38 µM); in the series with Staphylococcus aureus [4], 32 mg/L (≈ 38 µM); in the series with Escherichia coli [1] it was 32 mg/L (≈ 38 µM); against Staphylococcus aureus [7] it was 16 mg/L (≈ 19 µM). Besides, in series [5], the Retention_time came out at 14.6 min. Besides, the Ratio in the series with Staphylococcus aureus [8] and in the series on Escherichia coli [13] was over 1 each time. Besides, the half-inhibitory concentration (IC50) at 24 h in series [9] turned out to be 117 mg/L (≈ 139 µM); in series [11], 81.7 mg/L (≈ 97.1 µM). Also, the Activity result in series [10] is given as “Active”; in series [12], 30.1 mV.
For the compound `CCCCCCCCCCCCCCCCCCN[C@@H](C)C(=O)N[C@@H](C)C(=O)NC(CN)C(=O)NC(CN)C(=O)NC(CN)C(=O)O` (stereo partly drawn), the MIC against Acinetobacter baumannii turned out to be 64 mg/L (≈ 95.4 µM); in the series on Staphylococcus aureus [4], 32 mg/L (≈ 47.7 µM); with Escherichia coli [1], 32 mg/L (≈ 47.7 µM); in the series with Staphylococcus aureus [7] it was 64 mg/L (≈ 95.4 µM). The compound also displayed a Retention_time in [5] of 15.9 min. The Ratio with Staphylococcus aureus [8] and with Escherichia coli [13] was over 1 in each case. The Activity result in the series on HT-29 [15] is recorded as “Non-Toxic”; in series [10], “Active”; in the series on HT-29 [16], “Non-Toxic”; in [12] it was 10.3 mV.
Regarding `CNC(C)[C@@H]1CC[C@@H](N)[C@@H](O[C@H]2[C@H](O)[C@@H](O[C@H]3OC[C@](C)(O)[C@H](NC)[C@H]3O)[C@H](N)C[C@@H]2N)O1` (stereo partly drawn), the MIC against Acinetobacter baumannii and with Escherichia coli [1] was 1 mg/L (≈ 2.09 µM) each time. For the same compound, in the series on Staphylococcus aureus [17], the result was Active.
